Results published in ChEMBL document CHEMBL1146783, “Conformationally restricted analogs of deoxynegamycin” (Bioorg Med Chem Lett, 2004).
Values after ≈ are worked out from the molar mass of the structure shown.

Columns and labels:
Format in all cases: functional
[1] = tested on: Escherichia coli; assay: Minimum inhibitory concentration (MIC) against Escherichia coli ATCC 25922
Summary of the method: (§1)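 Broth microdilution in Mueller–Hinton broth supplemented with 50% human serum; inoculum 5 × 10⁵ cfu/mL.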

[2] = tested on: Escherichia coli; assay: Minimum inhibitory concentration (MIC) against Escherichia coli MG1655; summary of the method: as §1
[3] = tested on: Escherichia coli; assay: Minimum inhibitory concentration (MIC) against Escherichia coli MG1655 tolC; summary of the method: as §1
[4] = tested on: Enterobacter cloacae; assay: Minimum inhibitory concentration (MIC) against Enterobacter cloacae ATCC 35030; summary of the method: as §1
[5] = tested on: Klebsiella pneumoniae; assay: Minimum inhibitory concentration (MIC) against Klebsiella pneumoniae ATCC 13882; summary of the method: as §1
[6] = tested on: Pseudomonas aeruginosa; assay: Minimum inhibitory concentration (MIC) against Pseudomonas aeruginosa PA01; summary of the method: as §1
[7] = tested on: Streptococcus pneumoniae; assay: Minimum inhibitory concentration (MIC) against Streptococcus pneumoniae 1005; summary of the method: as §1
[8] = tested on: Staphylococcus aureus; assay: Minimum inhibitory concentration (MIC) against Staphylococcus aureus ATCC 25293; summary of the method: as §1
[9] = tested on: Escherichia coli; assay: Minimum inhibitory concentration (MIC) against Escherichia coli ATCC 25922; Inactive; summary of the method: as §1
[10] = tested on: Escherichia coli; assay: Minimum inhibitory concentration (MIC) against Escherichia coli MG1655; Inactive; summary of the method: as §1
[11] = tested on: Enterobacter cloacae; assay: Minimum inhibitory concentration (MIC) against Enterobacter cloacae ATCC 35030; Inactive; summary of the method: as §1
[12] = tested on: Pseudomonas aeruginosa; assay: Minimum inhibitory concentration (MIC) against Pseudomonas aeruginosa PA01; Inactive; summary of the method: as §1
[13] = tested on: Streptococcus pneumoniae; assay: Minimum inhibitory concentration (MIC) against Streptococcus pneumoniae 1005; Inactive; summary of the method: as §1
[14] = tested on: Staphylococcus aureus; assay: Minimum inhibitory concentration (MIC) against Staphylococcus aureus […]; Inactive; summary of the method: as §1
[15] = tested on: Escherichia coli; assay: Minimum inhibitory concentration (MIC) against Escherichia coli MG1655 tolC; Inactive; summary of the method: as §1
[16] = tested on: Klebsiella pneumoniae; assay: Minimum inhibitory concentration (MIC) against Klebsiella pneumoniae ATCC 13882; Inactive; summary of the method: as §1
[17] = species: Mus musculus; assay: Compound was evaluated for its efficacy in an Escherichia coli murine septicemia model
Summary of the method: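 Mice infected intraperitoneally with about 1 × 10⁵ cfu of E. coli ATCC25922; compound given intravenously at 1 and 5 h post-infection.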

[18] = Escherichia coli, ATCC 25922, read-out: MIC
[19] = Escherichia coli, read-out: MIC
[20] = Escherichia coli, MG1655, read-out: MIC
[21] = Enterobacter cloacae, ATCC 35030, read-out: MIC
[22] = Klebsiella pneumoniae, ATCC 13882, read-out: MIC
[23] = Pseudomonas aeruginosa, read-out: MIC
[24] = Staphylococcus aureus, ATCC 25293, read-out: MIC

`CN(CC(=O)O)NC(=O)C[C@H](N)CC1CC1N` (stereo not given in full) gave an MIC [1, 18] of 64 µg/mL (≈ 262 µM), an MIC [2, 19] of 64 µg/mL (≈ 262 µM) and an MIC [3, 20] of 32 µg/mL (≈ 131 µM). It also gave an MIC [4, 21] of 128 µg/mL (≈ 524 µM), an MIC [5, 22] of 32 µg/mL (≈ 131 µM) and an MIC [6, 23] of 256 µg/mL (≈ 1050 µM). For the same compound, the MIC [7] was 128 µg/mL (≈ 524 µM) and the MIC [8, 24] was 256 µg/mL (≈ 1050 µM).
With `CN(CC(=O)O)NC(=O)C[C@H](N)Cc1csc(CNC(=O)OC(C)(C)C)n1` the MIC [9] was greater than 256 µg/mL, the MIC [10] was greater than 256 µg/mL and the MIC [11] was greater than 256 µg/mL. For the same compound, the MIC [12] was greater than 256 µg/mL, the MIC [13] was greater than 256 µg/mL and the MIC [14] was greater than 256 µg/mL. The MIC [15] was greater than 256 µg/mL and the MIC [16] was greater than 256 µg/mL.
With `CN(CC(=O)O)NC(=O)C[C@H](N)c1csc(CNC(=O)OC(C)(C)C)n1` the MIC [9] was greater than 256 µg/mL, the MIC [10] was greater than 256 µg/mL and the MIC [11] was greater than 256 µg/mL. It also gave an MIC [12] greater than 256 µg/mL, an MIC [13] greater than 256 µg/mL and an MIC [14] greater than 256 µg/mL. The MIC [15] was greater than 256 µg/mL and the MIC [16] was greater than 256 µg/mL.
Work on `CN(CC(=O)O)NC(=O)C[C@H](N)/C=C/CN` yielded an MIC [1, 18] greater than 256 µg/mL, an MIC [2, 19] greater than 256 µg/mL and an MIC [3, 20] greater than 256 µg/mL. It also gave an MIC [4, 21] greater than 256 µg/mL, an MIC [5, 22] greater than 256 µg/mL and an MIC [6, 23] greater than 256 µg/mL. It also gave an MIC [7] of 256 µg/mL (≈ 1110 µM) and an MIC [8, 24] greater than 256 µg/mL.
For `CN(CC(=O)O)NC(=O)CC(N)[C@H]1CC[C@@H](N)C1` (stereo not given in full), the MIC [1, 18] was 128 µg/mL (≈ 496 µM), the MIC [2, 19] was 128 µg/mL (≈ 496 µM) and the MIC [3, 20] was 64 µg/mL (≈ 248 µM). For the same compound, the MIC [4, 21] was 128 µg/mL (≈ 496 µM), the MIC [5, 22] was 64 µg/mL (≈ 248 µM) and the MIC [6, 23] was 256 µg/mL (≈ 991 µM). For the same compound, the MIC [7] was 128 µg/mL (≈ 496 µM) and the MIC [8, 24] was 128 µg/mL (≈ 496 µM).
`CN(CC(=O)O)NC(=O)C[C@H](N)C1CC1CN` (stereo not given in full) gave an MIC [1, 18] greater than 128 µg/mL, an MIC [2, 19] greater than 128 µg/mL and an MIC [3, 20] greater than 128 µg/mL. The MIC [4, 21] was greater than 128 µg/mL, the MIC [5, 22] was greater than 128 µg/mL and the MIC [6, 23] was greater than 128 µg/mL. It also gave an MIC [8, 24] greater than 128 µg/mL.
With `CN(CC(=O)O)NC(=O)C[C@H](N)c1csc(CCNC(=O)OC(C)(C)C)n1` the MIC [9] was greater than 256 µg/mL, the MIC [10] was greater than 256 µg/mL and the MIC [11] was greater than 256 µg/mL. It also gave an MIC [12] greater than 256 µg/mL, an MIC [13] greater than 256 µg/mL and an MIC [14] greater than 256 µg/mL. For the same compound, the MIC [15] was greater than 256 µg/mL and the MIC [16] was greater than 256 µg/mL.
Work on `CN(CC(=O)O)NC(=O)C[C@H](N)C1CC1N` (stereo in doubt; 35e1) yielded an MIC [1] greater than 128 µg/mL, an MIC [2] greater than 128 µg/mL and an MIC [3] greater than 128 µg/mL. The MIC [4] was greater than 128 µg/mL, the MIC [5] was greater than 128 µg/mL and the MIC [6] was greater than 128 µg/mL. It also gave an MIC [8] greater than 128 µg/mL.
Compound `CN(CC(=O)O)NC(=O)C[C@H](N)C1CC1N` (stereo in doubt; 35e2) has an MIC [1, 18] of 128 µg/mL (≈ 556 µM), an MIC [2, 19] of 128 µg/mL (≈ 556 µM) and an MIC [3, 20] of 128 µg/mL (≈ 556 µM). The MIC [4, 21] was 128 µg/mL (≈ 556 µM), the MIC [5, 22] was 128 µg/mL (≈ 556 µM) and the MIC [6, 23] was 128 µg/mL (≈ 556 µM). The MIC [8, 24] was 128 µg/mL (≈ 556 µM).
`CN(CC(=O)O)NC(=O)C[C@H](N)C[C@@H](O)CN` [NEGAMYCIN] was tested, and the ED50 [17] was 5.1 mg/kg.
